Data published in ChEMBL document CHEMBL2406957, “C-(α-d-Glucopyranosyl)-phenyldiazomethanes-irreversible inhibitors of α-glucosidase” (Bioorg Med Chem, 2013).
Active and inactive are the calls of the source. No cut-off for these calls is given here.

Columns and labels:
[1] = Irreversible inhibition of Saccharomyces cerevisiae alpha-glucosidase using PNPG as substrate by Kitz-Wilson plot analysis
Method in brief: (§1)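 Yeast α-glucosidase (final 4 µg/mL, 0.064 µM) preincubated at 30 °C in pH 7.5 Tris–HCl with inhibitor at final 0.01–0.08 mM. Aliquots taken at 5–40 min into 2 mM PNPG (pH 6.8), 5 min at 30 °C, Na2CO3 quench, A400. Activity as % of no-inhibitor control. kobs from first-order fits; Ki and ki from double-reciprocal Kitz–Wilson replot.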

[2] = Inhibition of Saccharomyces cerevisiae alpha-glucosidase using PNPG as substrate incubated for 40 mins prior to substrate addition measured after 5 mins by spectrophotometry
Method in brief: (§2)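 Enzyme (final 4 µg/mL, 0.064 µM) incubated 40 min at 30 °C in pH 7.5 buffer with compound at final 0.01–0.08 mM. Aliquot then added to 2 mM PNPG in pH 6.8 buffer for 5 min at 30 °C. Reaction quenched with Na2CO3, p-nitrophenolate read at 400 nm. Residual activity expressed relative to enzyme control.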

Saccharomyces cerevisiae [3] = assay: Inhibition of Saccharomyces cerevisiae alpha-glucosidase using PNPG as substrate at 60 uM incubated for 40 mins prior to substrate addition measured after 5 mins by spectrophotometry relative to control; method in brief: as §2
Saccharomyces cerevisiae [4] = assay: Irreversible inhibition of Saccharomyces cerevisiae alpha-glucosidase using PNPG as substrate at 0.04 mM incubated for 5 to 40 mins prior to substrate addition measured after 5 mins by spectrophotometry in presence of (2R,3R,4R,5S,6R)-2-((R)-amino(phenyl)methyl)-6-(hydroxymethyl)tetrahydro-2H-pyran-3,4,5-triol
[5] = Half life of the compound in buffer at 50 uM at pH 3.0 by UV-vis spectrophotometric analysis; type: physicochemical
Method in brief: (§3)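 Isolated diazo compound dissolved at 50 μM in buffer of set pH (7.0 down to 3.0) in a cuvette; UV spectra scanned 190–350 nm every 30 s at room temperature until no further change. Blue shift of λmax followed; decay fitted to a single exponential, t1/2 = t1 ln2.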

Saccharomyces cerevisiae [6] = assay: Irreversible inhibition of Saccharomyces cerevisiae alpha-glucosidase using PNPG as substrate assessed as residual enzyme activity incubated for 5 to 40 mins prior to substrate addition measured after 5 mins by spectrophotometry; method in brief: as §1
[7] = Half life of the compound in buffer at 50 uM at pH 4.0 by UV-vis spectrophotometric analysis; type: physicochemical; method in brief: as §3
[8] = Half life of the compound in buffer at 50 uM at pH 5.0 by UV-vis spectrophotometric analysis; type: physicochemical; method in brief: as §3
[9] = Half life of the compound in buffer at 50 uM at pH 6.0 by UV-vis spectrophotometric analysis; type: physicochemical; method in brief: as §3
[10] = Chemical stability of the compound in neutral media at 50 uM at pH 7.0 by UV-vis spectrophotometric analysis; type: physicochemical; details: buffer, pH 7, 50 µM; method in brief: as §3
[11] = Reversible inhibition of Saccharomyces cerevisiae alpha-glucosidase using PNPG as substrate

For `N#Cc1ccc(C(=[N+]=[N-])[C@H]2O[C@H](CO)[C@@H](O)[C@H](O)[C@H]2O)cc1`, the Ki [1] was 2160 µM, the IC50 [2] was 20.6 µM and the inhibition (Saccharomyces cerevisiae [3]) was 90%. The inhibition (Saccharomyces cerevisiae [4]) was “inactive”, the half-life at 50 µM [5] was 0.183 min and the inhibition (Saccharomyces cerevisiae [6]) was “Dose-dependent effect”. The half-life at 50 µM [7] was 0.483 min, the half-life at 50 µM [8] was 2.35 min and the half-life at 50 µM [9] was 4.2 min. For the same molecule, the Stability [10] was “Stable”.

`N#Cc1ccc([C@H](O)[C@H]2O[C@H](CO)[C@@H](O)[C@H](O)[C@H]2O)cc1` showed an inhibition (Saccharomyces cerevisiae [3]) of 40%.

For `N[C@H](c1ccccc1)[C@H]1O[C@H](CO)[C@@H](O)[C@H](O)[C@H]1O`, the Ki [11] was 1.1 µM.

`N#Cc1ccc(C[C@H]2O[C@H](CO)[C@@H](O)[C@H](O)[C@H]2O)cc1` gave an inhibition (Saccharomyces cerevisiae [3]) of 40%.
